Assay outcomes from PubChem BioAssay.
M4 ag – human M4 muscarinic receptor agonists, primary screen, CHO-K1 cells, Fluo-8 calcium fluorescence. CHO-K1 hM4/Gqi5; vehicle 0%, full acetylcholine response 100%. Muscarinic acetylcholine receptor M4 (Homo sapiens), P08173. activation, % at 3 µM. AID 624127, 2012. hit rate 0.14% among 360,000;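 active = activation above the run mean over all test wells plus 3 SD, cut at about 32% in these data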;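 note: peak over basal fluorescence ratio per well then scaled between controls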
CHRM5 PAM – human M5 muscarinic receptor positive allosteric modulators, primary screen, CHO-K1 cells, Fluo-8 calcium fluorescence. hit rate 0.3% among 360,000. activation, % at 3 µM. CHO-K1 hM5, ACh EC20 PAM; 0% = ACh EC20, 100% = ACh EC100;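 active = activation above the run cutoff, the mean activation of all test compounds plus 3 SD, cut at about 18% in these data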
Target sequence (P08912 whole entry, looked up): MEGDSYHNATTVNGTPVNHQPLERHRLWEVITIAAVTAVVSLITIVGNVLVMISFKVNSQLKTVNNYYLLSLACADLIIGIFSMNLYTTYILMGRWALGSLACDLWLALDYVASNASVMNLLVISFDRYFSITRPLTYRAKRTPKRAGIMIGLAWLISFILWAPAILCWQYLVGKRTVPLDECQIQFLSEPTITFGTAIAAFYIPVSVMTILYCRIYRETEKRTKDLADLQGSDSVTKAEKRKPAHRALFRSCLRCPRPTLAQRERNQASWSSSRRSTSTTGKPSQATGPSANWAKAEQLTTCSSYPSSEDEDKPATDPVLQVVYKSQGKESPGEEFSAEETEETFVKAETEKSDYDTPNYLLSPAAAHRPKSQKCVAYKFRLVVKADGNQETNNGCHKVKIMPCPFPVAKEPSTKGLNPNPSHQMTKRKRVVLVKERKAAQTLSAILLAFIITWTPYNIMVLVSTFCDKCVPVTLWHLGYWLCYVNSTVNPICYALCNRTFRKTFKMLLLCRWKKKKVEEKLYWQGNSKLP
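Replicates: One well per compound, no replicates | System: Human M5 receptor in CHO-K1 cells | Benchmarks: Low control EC20 acetylcholine (0%), high control EC100 acetylcholine (100%) | Probe or stimulus: Acetylcholine, EC20 level | Times: Fluo-8 loading 80 min at 37 °C plus 30 min room temperature | Signal: Intracellular calcium via Fluo-8 fluorescence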
CHRM5 agonist – human M5 muscarinic receptor agonists, primary screen, CHO-K1 cells, Fluo-8 calcium fluorescence | CHO-K1 hM5 cells; 0% DMSO wells, 100% maximal acetylcholine response | hit rate 0.19% among 360,000 | AID 624037, 2012 | activation, % at 3 µM;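 active = activation above the run's mean over test compounds plus 3 SD, cut at about 23% in these data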;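 note: signal is peak over basal fluorescence ratio across the kinetic read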
M4 antag – human M4 muscarinic receptor antagonists, primary screen, CHO cells, Fluo-8 calcium fluorescence; Muscarinic acetylcholine receptor M4 (Homo sapiens), P08173; CHO-hM4 cells, ACh EC80; inhibition, % at 3 µM; hit rate 0.73% among 360,000;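 active = inhibition above its plate's cutoff, the mean inhibition of sample wells plus 3 SD, cut at about 27% in these data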
M5 antag – human M5 muscarinic receptor antagonists, primary screen, CHO cells, Fluo-8 calcium fluorescence. Muscarinic acetylcholine receptor M5 (Homo sapiens), P08912. CHO-hM5 cells, ACh EC80. inhibition, % at 3 µM. hit rate 0.59% among 360,000. AID 624040, 2012;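 active = inhibition above a per-plate cutoff, the mean of that plate's test compounds plus 3 SD, cut at about 27% in these data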
M4 PAM – human M4 muscarinic receptor positive allosteric modulators, primary screen, CHO-K1 cells, Fluo-8 calcium fluorescence; AID 624126, 2012; activation, % at 3 µM; hit rate 0.4% among 360,000; CHO-K1 hM4/Gqi5, ACh EC20; 0% = ACh EC20, 100% = maximal ACh; Muscarinic acetylcholine receptor M4 (Homo sapiens), P08173;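 active = activation above its plate's cutoff, the mean activation of sample wells plus 3 SD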
Each line names hits and unclear results; the compound was inactive in the other large screens. This is a sample that favours compounds with a hit; in the whole collection about 1.8% have one here.

CCCc1ccc2oc(C(=O)N(Cc3nccn3C)C(C)C)c(C)c2c1	M4 PAM 17
O=C(Nc1ccon1)c1ccc(OC2CCCC2)cc1	M4 antag 38
O=C(CSc1n[nH]c(=O)n1C1CC1)Nc1cc(Cl)ccc1Oc1ccccc1	M4 antag 47, M5 antag 30
CC[N+](CC)(CC)CCOc1ccc(/C=C/c2ccccc2)cc1	M4 antag 27, M5 antag 95
CC(=C/c1ccc(C(C)C)cc1)/C=N/NC(=O)Cn1nnnc1N	M5 antag 30
Cn1c(C(=O)NCC2CCCO2)cc2c(=O)[nH]c3ccccc3c21 (configuration not stated)	M4 PAM 27.8
CC(=O)NS(=O)(=O)c1ccc(NC(=O)c2cc(-c3cccs3)nc3ccccc23)cc1	M4 PAM 21.9
Cc1ccc(-n2ncc3c(N4CCCC4)ncnc32)c(C)c1	none
COc1cc(C(O)c2nc(-c3cccc4cccnc34)cs2)ccc1F (configuration not stated)	none
CC1C=CCC2C(=O)N(c3cccc(C(=O)Nc4ccc(F)cc4)c3)C(=O)C12 (configuration not stated)	none
C=CCn1c(SCC(=O)c2ccc(Cl)cc2)nnc1-c1ccc2c(c1)OCO2	none
CC1=NOC(=O)/C1=C/c1ccc(-c2ccc(Cl)cc2)o1	M4 antag 34
COc1ccc(/C=C\C(=O)O[C@@H]2C(O)C(O[C@@H]3OC(C)[C@H](O[C@@H]4OCC(O[C@H]5O[C@H](CO)[C@@H](O)C(O)C5O)C(O)C4O)C(O)C3O)[C@H](OC(=O)[C@]34CCC(C)(C)C[C@@H]3C3=CCC5[C@@]6(C)CC(O)C(O[C@@H]7OC(CO)C(O)[C@H](O)[C@H]7O)[C@@](C)(C(=O)O)C6CC[C@@]5(C)[C@]3(CO)CC4)O[C@H]2C)cc1 (some centres not stated)	M4 ag 147, CHRM5 agonist 50, M4 antag 79, M5 antag 48
CC(C)(C)n1nnnc1C(c1ccnc2ccccc12)N1CCN(C/C=C/c2ccccc2)CC1 (configuration not stated)	none
CCN(c1ccccc1)S(=O)(=O)c1cccc(C(=O)N(C)CCOc2ccccc2)c1	none
Cc1cccc(C)c1NC(=O)/C(C#N)=C/c1ccc(-c2ccc(C(=O)O)cc2)o1	none
CCN1CCCC1CNC(=O)c1ccc(Sc2ccc(F)cc2)c([N+](=O)[O-])c1 (configuration not stated)	M4 antag 95.2
CCN(CC)c1ccc(/C=C/c2ccc3ccc(OC)cc3[n+]2CC)cc1	M4 antag 36.1, M5 antag 48.8
CCOC(=O)c1nn(-c2ccc(C)cc2)c(=O)cc1OCC(=O)Nc1cc(C)ccc1OC	none
CC(C(=O)NCC1(c2ccccc2)CCCC1)N1CCOCC1 (configuration not stated)	none
COc1ccc(CN2CCNC(=O)C2CC(=O)NCCC2=CCCCC2)c(F)c1 (configuration not stated)	none
Cc1ccc2cc(CN(CCN(C)C)C(=S)Nc3ccccc3)c(=O)[nH]c2c1C	CHRM5 agonist 43.1, M5 antag 36.7
CC1(C)CC(=O)C2=C(C1)OC(N)=C(C#N)C2c1cccs1 (configuration not stated)	none
COC(=O)c1ccc(CN2CCC(Oc3cccc(C(=O)N4CCCC4)c3)CC2)cc1	M4 antag 95, M5 antag 80
O=C(COC(=O)/C=C/c1ccc(Cl)cc1Cl)NCCC1=CCCCC1	CHRM5 PAM 27, M4 antag 28
CN1CC(=O)N(CC(=O)Nc2ccc(F)cc2)c2ccccc2C1=O	CHRM5 PAM 40.2
O=C(NCCCN1CCOCC1)c1ccc(Sc2ccc(F)cc2)c([N+](=O)[O-])c1	none
COc1cc(C(=O)Nc2cccc(C(C)=O)c2)cc(OC)c1OC	none
O=C(OCn1ncc(Br)c(Br)c1=O)c1ccccc1Cl	none
Cc1noc(C)c1C(=O)OCC(=O)Nc1ccc(N2CCOCC2)cc1	M4 PAM 20.1
C=CCn1c(SCC(=O)Nc2cccnc2Cl)nnc1-c1ccc(Cl)cc1	CHRM5 PAM 26, M5 antag 28
NC(=O)COC(=O)CC12CC3CC(CC(C3)C1)C2	none
CSc1ccccc1NC(=O)CSCc1ccc(C)cc1	none
Cc1ccc(C(=O)OCC(=O)N2CC(C)OC(C)C2)cc1 (configuration not stated)	M4 PAM 16
Cc1ccc(C(=O)C2CCN(C(=S)NCCCOC(C)C)CC2)cc1	CHRM5 PAM 23
Cc1c(C(=O)OC(C)CCN(C)C)oc2ccccc12 (configuration not stated)	M4 antag 30.5
O=C1Cc2ccccc2Sc2ccccc21	none
Cc1cccnc1NC(=O)NC(=O)c1ccc(C(C)(C)C)s1	none
O=C(CN1C(=O)/C(=C/c2ccccc2F)Sc2ccccc21)NCC1CCCO1 (configuration not stated)	none
O=C(CN1CCCCCC1)Nc1ccccc1OC(F)F	none
O=C(NCc1ccco1)c1ccc(CS(=O)c2ccccc2Cl)o1 (configuration not stated)	none
COC(=O)C1=C(N)OC2=C(C(=O)CC(C)(C)C2)C1c1cccs1 (configuration not stated)	M4 PAM 20
COc1ccccc1-c1cc(C(F)(F)F)nc(S(=O)(=O)CCCC(=O)O)n1	none
O=C1c2ccccc2C(=O)N1Nc1ccccc1	none
O=c1[nH]c2cc(F)ccc2c2ccc(F)cc12	CHRM5 PAM 19
S=C1Cc2ccccc2N1	M4 PAM 38.5
O=C(Nc1cc(S(=O)(=O)N2CCOCC2)ccc1O)c1ccc(NS(=O)(=O)c2ccc(Cl)s2)cc1	none
CCCNC(=O)c1cccc(COCC(F)(F)F)c1	CHRM5 PAM 34
CCOC(=O)c1ccc(NC(=O)CN2C(=O)CSC(C)C2=O)cc1 (configuration not stated)	none
O=C1c2ccccc2C(Nc2ccc(F)c(Cl)c2)N1c1ccccn1 (configuration not stated)	none
COc1ccc(NS(=O)(=O)c2ccc(NC(=S)NCC3CCCO3)cc2)cc1 (configuration not stated)	M5 antag 27.0
O=C(Nc1ccccn1)c1ccc2ccccc2c1O	CHRM5 PAM 19.3
CCOC(=O)c1[nH]cnc1C(=O)N1CCN(C(=O)OC(C)(C)C)CC1	M4 PAM 24
CCCC(=O)NC(=S)Nc1ccc(S(=O)(=O)Nc2ccc(OCC)cc2)cc1	CHRM5 agonist 24.6
